The test system of series [1] is PC-3. Briefly: Antiproliferative activity against human PC-3 cells assessed as reduction in cell viability incubated for 72 hrs in presence of 10% FBS by MTT assay. In kind it is functional, cell-based. The note with it: PC-3, 72 h. Summed up: (§1)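 Cells left to adhere 24 h, then exposed to CBD (0–100 μM) for 72 h in medium with 10% FBS. MTT incubation 3 h at 37 °C, DMSO solubilisation, A570. Viability relative to vehicle; IC50 from nonlinear regression; at least three independent experiments.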
For orientation: Tetrazolium dyes change colour on reduction, which living cells bring about.

Series [2] has as its system LNCaP. As to the kind of experiment: Antiproliferative activity against human LNCap cells assessed as reduction in cell viability incubated for 72 hrs in presence of 10% FBS by MTT assay. In kind it is functional, cell-based. Summed up:
as §1

Series [3] concerns DU-145. Briefly: Induction of cell death in human DU-145 cells assessed as reduction in cell nucleus area at 1 to 10 uM measured after 72 hrs by Hoechst 33342 staining based high content imaging fluorescence microscopic analysis. The format is functional. The following applies: dose 1-10 µM. Summed up:
(§2)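 DU145 or PC-3 cells seeded at 2 × 10^3 per well and given CBD at 1, 5 or 10 μM with serum for 72 h; staurosporine as positive control. Stained 30 min with Hoechst 33342 (1:5000), YO-PRO-1 (1:1000) and PI (1:1000). High-content imaging with a 63× water objective. Hoechst gave confluency, nucleus area and circularity; YO-PRO/PI gave healthy, early and late apoptotic fractions.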

Series [4] has as its system PC-3. Briefly: Induction of cell death in human PC-3 cells assessed as reduction in cell nucleus area at 1 to 10 uM measured after 72 hrs by Hoechst 33342 staining based high content imaging fluorescence microscopic analysis. In kind it is functional. The following applies: dose 1-10 µM. Summed up: as §2
The test system of series [5] is DU-145. Briefly: Induction of apoptosis in human DU-145 cells assessed as reduction in fraction of healthy cells at 1 to 10 uM incubated for 72 hrs by YO-PRO and propidium iodide staining based high content imaging fluorescence microscopic analysis. The format is functional, cell-based. The note with it: dose 1-10 µM. Summed up:
as §2

The test system of series [6] is DU-145. Briefly: Induction of apoptosis in human DU-145 cells assessed as early apoptotic cells at 1 to 10 uM incubated for 72 hrs by YO-PRO and propidium iodide staining based high content imaging fluorescence microscopic analysis. In kind it is functional, cell-based. The following applies: dose 1-10 µM. Summed up: as §2
In series [7] the test system is PC-3. Briefly: Induction of apoptosis in human PC-3 cells assessed as early apoptotic cells at 1 to 10 uM incubated for 72 hrs by YO-PRO and propidium iodide staining based high content imaging fluorescence microscopic analysis. In kind it is functional, cell-based. The following applies: dose 1-10 µM. Summed up:
as §2

Series [8] has as its system PC-3. Briefly: Induction of apoptosis in human PC-3 cells assessed as late apoptotic cells at 1 to 10 uM incubated for 72 hrs by YO-PRO and propidium iodide staining based high content imaging fluorescence microscopic analysis. In kind it is functional, cell-based. The following applies: dose 1-10 µM. Summed up:
as §2

For series [9], the system named is DU-145. As to the kind of experiment: Antiproliferative activity against human DU-145 cells assessed as reduction in cell viability incubated for 72 hrs in presence of SR141716 by MTT assay. The format is functional, cell-based. Summed up:
(§3)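 DU145 or PC-3 cells pretreated 1 h with SR141716 (CB1 antagonist), SR144528 (CB2 antagonist), capsazepine (TRPV1 antagonist) or LPI (GPR55 agonist), then given CBD for 72 h. MTT read-out as % of vehicle. Compared with CBD alone by t-test; at least three independent experiments.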

The test system of series [10] is DU-145. As to the kind of experiment: Antiproliferative activity against human DU-145 cells assessed as reduction in cell viability incubated for 72 hrs in presence of capsazepine by MTT assay. The format is functional, cell-based. Summed up: as §3
Series [11] deals with DU-145. As to the kind of experiment: Antiproliferative activity against human DU-145 cells assessed as reduction in cell viability incubated for 72 hrs in presence of LPI by MTT assay. The format is functional, cell-based. Summed up: as §3
For series [12], the system named is PC-3. As to the kind of experiment: Antiproliferative activity against human PC-3 cells assessed as reduction in cell viability incubated for 72 hrs in presence of SR141716 by MTT assay. In kind it is functional, cell-based. Summed up:
as §3

The test system of series [13] is PC-3. Briefly: Antiproliferative activity against human PC-3 cells assessed as reduction in cell viability incubated for 72 hrs in presence of SR144528 by MTT assay. The format is functional, cell-based. Summed up: as §3
For series [14], the system named is PC-3. Briefly: Induction of cell cycle arrest in human PC-3 cells assessed as arrest in G1/S phase by measuring reduction in CDK2 protein expression at IC50 concentration incubated for 48 hrs by Western blotting analysis. The format is functional, cell-based. Summed up: (§4)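 DU145 or PC-3 cells seeded at 5 × 10^4 per well and given CBD for 48 h. Lysed in ice-cold RIPA with protease/phosphatase inhibitor; 40 μg protein per lane, SDS-PAGE, PVDF transfer, milk block. Primary antibodies overnight at 4 °C, then HRP secondary 1 h at room temperature, chemiluminescence. Densitometry normalised to loading control, then to vehicle; at least three experiments.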
(In western blotting, separated proteins are transferred to a membrane and probed.)

In series [15] the test system is PC-3. Briefly: Induction of cell cycle arrest in human PC-3 cells assessed as arrest in G2/M phase by measuring reduction in CDK7 protein expression at IC50 concentration incubated for 48 hrs by Western blotting analysis. The format is functional, cell-based. Summed up: as §4
Series [16] concerns the target Serine/threonine-protein kinase AKT (Homo sapiens) (UniProt P31751+Q9Y243+P31749). Briefly: Inhibition of AKT phosphorylation in human DU-145 cells at IC50 concentration incubated for 48 hrs by Western blot analysis relative to control. In kind it is cell-based. Summed up: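 Cells seeded at 5 × 10^4 per well and treated 48 h with an IC50 dose of CBD in DU145 or PC-3. Lysed in ice-cold RIPA with protease/phosphatase inhibitor. 40 μg protein per lane on SDS-PAGE, then PVDF. Probed overnight at 4 °C for phospho-AKT and total AKT, HRP detection. Densitometry normalised to loading control, then to vehicle. Mean ± SD, ≥3 experiments, t-test.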

Series [17] can be described thus: Cytotoxicity against human PWR-1E cells assessed as cell viability incubated for 72 hrs in serum deprivation condition by MTT assay. In kind it is toxicity, cell-based. Summed up:
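Cells seeded at 1 × 10^3 (DU145, PC-3), 6 × 10^3 (LNCaP), 2 × 10^3 (PWR-1E) or 4.5 × 10^3 (RWPE-1) per well and left to adhere 24 h. CBD (0–100 μM) then given for 72 h in serum-free medium. MTT added for 3 h at 37 °C, formazan dissolved in DMSO, absorbance read at 570 nm. Viability is % of vehicle; IC50 by nonlinear regression; at least three independent experiments.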

The test system of series [18] is PWR-1E. As to the kind of experiment: Cytotoxicity against human PWR-1E cells assessed as reduction in cell confluency at 1 to 10 uM incubated for 72 hrs by Hoechst 33342 staining based high-content fluorescence microscopy. In kind it is toxicity. The following applies: dose 1-10 µM. Summed up:
(§5)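 PWR-1E cells seeded at 2 × 10^3 per well and given CBD at 1, 2 or 10 μM without serum for 72 h. Stained with Hoechst 33342, YO-PRO-1 and PI, then imaged by high-content microscopy. Scored for confluency and for healthy, early and late apoptotic fractions; at least three independent experiments.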

Series [19] relates to PWR-1E. As to the kind of experiment: Induction of apoptosis in human PWR-1E cells assessed as reduction in fraction of healthy cells at 1 to 10 uM incubated for 72 hrs by YO-PRO and propidium iodide staining based high content imaging fluorescence microscopic analysis. In kind it is toxicity, cell-based. The note with it: dose 1-10 µM. Summed up:
as §5

The test system of series [20] is PWR-1E. As to the kind of experiment: Induction of apoptosis in human PWR-1E cells assessed as early apoptotic cells at 1 to 10 uM incubated for 72 hrs […] and propidium iodide staining based high content imaging fluorescence microscopic analysis. The format is toxicity, cell-based. The note with it: dose 1-10 µM. Summed up: as §5
Series [21] has as its system PWR-1E. As to the kind of experiment: Induction of apoptosis in human PWR-1E cells assessed as late apoptotic cells at 1 to 10 uM incubated for 72 hrs by YO-PRO and propidium iodide staining based high content imaging fluorescence microscopic analysis. In kind it is toxicity, cell-based. The following applies: dose 1-10 µM. Summed up: as §5
The subject of series [22] is PC-3. As to the kind of experiment: Anti-invasive activity against human PC-3 cells assessed as reduction in MMP-3 protein secretion incubated for 48 hrs by ELISA analysis. In kind it is functional, cell-based. (In an ELISA, binding on a coated surface is turned into a signal by an enzyme label.)

This note sets out measurements from ChEMBL document CHEMBL5370586 (J Nat Prod, 2023).

The source made the active and inactive calls. No cut-off for these calls is given here.

The term IC50 denotes the concentration that gives 50% inhibition. What is called inhibition is the share of the control response that was lost under treatment.

Sequence of Serine/threonine-protein kinase AKT (Homo sapiens) (P31749 whole entry, looked up): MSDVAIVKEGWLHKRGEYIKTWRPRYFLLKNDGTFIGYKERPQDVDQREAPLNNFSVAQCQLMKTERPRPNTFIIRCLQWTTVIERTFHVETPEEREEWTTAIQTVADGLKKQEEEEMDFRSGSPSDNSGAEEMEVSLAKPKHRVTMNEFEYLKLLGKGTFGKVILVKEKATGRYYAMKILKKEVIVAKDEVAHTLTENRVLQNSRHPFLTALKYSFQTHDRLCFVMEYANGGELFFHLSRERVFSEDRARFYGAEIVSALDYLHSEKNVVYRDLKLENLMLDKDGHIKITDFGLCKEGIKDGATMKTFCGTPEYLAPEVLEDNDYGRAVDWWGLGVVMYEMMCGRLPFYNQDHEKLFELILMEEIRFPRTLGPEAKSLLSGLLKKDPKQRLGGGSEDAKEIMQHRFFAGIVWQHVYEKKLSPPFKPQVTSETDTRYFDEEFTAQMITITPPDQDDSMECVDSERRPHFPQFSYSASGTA
Sequence of Serine/threonine-protein kinase AKT (Homo sapiens) (P31751 whole entry, looked up): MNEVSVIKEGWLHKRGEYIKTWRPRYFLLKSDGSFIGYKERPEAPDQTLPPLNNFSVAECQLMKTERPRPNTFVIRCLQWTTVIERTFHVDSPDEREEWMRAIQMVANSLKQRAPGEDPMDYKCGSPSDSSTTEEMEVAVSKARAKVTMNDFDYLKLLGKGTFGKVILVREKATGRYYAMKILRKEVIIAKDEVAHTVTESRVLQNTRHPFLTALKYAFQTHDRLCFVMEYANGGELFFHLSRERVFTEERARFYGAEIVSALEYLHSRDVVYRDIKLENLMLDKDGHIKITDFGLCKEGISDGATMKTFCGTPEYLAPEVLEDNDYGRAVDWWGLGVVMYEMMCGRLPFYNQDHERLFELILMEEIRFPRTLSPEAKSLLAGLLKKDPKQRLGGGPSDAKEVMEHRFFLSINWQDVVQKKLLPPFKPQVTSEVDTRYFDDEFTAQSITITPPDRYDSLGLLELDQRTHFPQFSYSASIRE
Sequence of Serine/threonine-protein kinase AKT (Homo sapiens) (Q9Y243 whole entry, looked up): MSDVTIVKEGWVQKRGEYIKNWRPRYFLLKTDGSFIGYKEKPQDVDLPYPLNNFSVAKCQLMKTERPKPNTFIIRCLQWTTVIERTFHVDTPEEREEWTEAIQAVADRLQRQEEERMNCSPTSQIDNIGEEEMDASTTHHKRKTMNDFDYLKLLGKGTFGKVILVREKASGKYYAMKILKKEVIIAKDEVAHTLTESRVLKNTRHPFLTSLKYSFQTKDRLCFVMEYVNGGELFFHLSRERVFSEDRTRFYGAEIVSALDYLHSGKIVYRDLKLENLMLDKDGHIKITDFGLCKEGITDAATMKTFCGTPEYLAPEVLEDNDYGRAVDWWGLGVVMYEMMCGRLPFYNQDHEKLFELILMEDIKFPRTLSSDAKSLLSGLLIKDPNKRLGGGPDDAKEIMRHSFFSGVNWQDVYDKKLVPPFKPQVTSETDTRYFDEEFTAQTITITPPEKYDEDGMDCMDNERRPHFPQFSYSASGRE

In the case of `C=C(C)[C@@H]1CCC(C)=C[C@H]1c1c(O)cc(CCCCC)cc1O` [CANNABIDIOL], the values for the IC50 in [1] and in series [2] were 10.5 µM and 18 µM, respectively. Also, the result in series [3], in series [4], in [5], in series [6], in series [7] and in [8] was inactive. Also, the outcome in series [15] and in series [22] was inactive. Also, the result in [9], in [10], in series [11], in series [12], in series [13] and in [14] was Active. The inhibition in series [16] amounted to 40%. Also, the IC50 at 72 h in series [17] stood at 900 nM. For the same compound, the Activity entry in series [18], in series [19], in series [20] and in series [21] was “Toxic” in each case.
